Source: ChEMBL document CHEMBL4428066, “Small Molecule Reversible Inhibitors of Bruton's Tyrosine Kinase (BTK): Structure-Activity Relationships Leading to the Identification of 7-(2-Hydroxypropan-2-yl)-4-[2-methyl-3-(4-oxo-3,4-dihydroquinazolin-3-yl)phenyl]-9H-carbazole-1-carboxamide (BMS-935177)” (J Med Chem, 2016)
pIC50: −log10 of the molar value. ≈ marks a conversion by molar mass, not a printed value. Calls of active or inactive are those of the source. The rule behind the calls is not given here.

Tests used:
[1] = Cmax in Balb/C mouse at 10 mg/kg, po; type: ADME, organism-based; design: dose 10 mg/kg, route oral; conditions: in vivo
How it was run: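 Male Balb/C mice dosed orally once at 10 mg/kg in PEG300/TPGS/ethanol (90/5/5 v/v/v).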

[2] = target: Tyrosine-protein kinase Tec (Homo sapiens, UniProt P42680); assay: Inhibition of partial length human TEC expressed in bacterial system
[3] = target: Cytoplasmic tyrosine-protein kinase BMX (Homo sapiens, UniProt P51813); assay: Inhibition of full length human BMX expressed in bacterial system
[4] = target: Tyrosine-protein kinase ITK/TSK (Homo sapiens, UniProt Q08881); assay: Inhibition of partial length human ITK expressed in bacterial system
[5] = target: Tyrosine-protein kinase TXK (Homo sapiens, UniProt P42681); assay: Inhibition of partial length human TXK expressed in bacterial system
[6] = target: High affinity nerve growth factor receptor (Homo sapiens, UniProt P04629); assay: Inhibition of partial length human TRKA expressed in mammalian system
[7] = system: Mus musculus; assay: Antiarthritic activity in DBA/1 mouse model of collagen-induced arthritis inflammation assessed as inhibition of inflammation dosed daily and orally beginning on day of primary immunization by H and E staining based microscopy; type: functional, organism-based
[8] = target: Receptor tyrosine-protein kinase erbB-4 (Homo sapiens, UniProt Q15303); assay: Inhibition of partial length human HER4 expressed in bacterial system
[9] = target: BDNF/NT-3 growth factors receptor (Homo sapiens, UniProt Q16620); assay: Inhibition of partial length human TRKB expressed in mammalian system
[10] = target: Proto-oncogene tyrosine-protein kinase receptor Ret (Homo sapiens, UniProt P07949); assay: Inhibition of partial length human RET expressed in bacterial system
[11] = target: Tyrosine-protein kinase Lck (Homo sapiens, UniProt P06239); assay: Inhibition of partial length human LCK expressed in bacterial system
[12] = target: Proto-oncogene tyrosine-protein kinase Src (Homo sapiens, UniProt P12931); assay: Inhibition of partial length human SRC expressed in bacterial system
[13] = Protein binding in human serum; type: ADME, cell-free; conditions: read-out: PB (converted)
[14] = Protein binding in mouse serum; type: ADME, cell-free; conditions: read-out: PB
[15] = target: Cytochrome P450 1A2 (Homo sapiens, UniProt P05177); assay: Inhibition of human liver microsomes CYP1A2 after 30 mins in presence of NADPH; type: ADME
[16] = target: Cytochrome P450 2B6 (Homo sapiens, UniProt P20813); assay: Inhibition of human liver microsomes CYP2B6 after 30 mins in presence of NADPH; type: ADME
[17] = target: Cytochrome P450 2C9 (Homo sapiens, UniProt P11712); assay: Inhibition of human liver microsomes CYP2C9 after 30 mins in presence of NADPH; type: ADME
[18] = Solubility of the compound in fasted state simulated intestinal fluid; type: physicochemical
[19] = Permeability of the compound at pH 7.4 by PAMPA; type: ADME; conditions: read-out: permeability
[20] = system: Mus musculus; assay: Decrease in anti-KLH IgM titers in chronic Balb/C mouse KLH antibody response model at 5 to 45 mg/kg, po qd administered through oral gavage after 14 days by ELISA; type: functional, organism-based
How it was run: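 Chronic KLH challenge model in mice with compound given by mouth. Anti-KLH IgM appears in the first week after challenge. Switching to IgG anti-KLH is evident by day 14.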

[21] = system: Mus musculus; assay: Antiarthritic activity in DBA/1 mouse model of collagen-induced arthritis inflammation assessed reduction in disease severity dosed daily and orally beginning on day of primary immunization; type: functional, organism-based
[22] = system: Mus musculus; assay: Antiarthritic activity in DBA/1 mouse model of collagen-induced arthritis inflammation assessed reduction in disease severity at 10 mg/kg, po dosing daily starting on day of primary immunization; type: functional; design: scale not given: the % may be the effect or the level left
[23] = system: Mus musculus; assay: Antiarthritic activity in DBA/1 mouse model of collagen-induced arthritis inflammation assessed as inhibition of bone resorption end points dosed daily and orally beginning on day of primary immunization by micro-CT analysis; type: functional, organism-based
[24] = system: Mus musculus; assay: Antiarthritic activity in DBA/1 mouse model of collagen-induced arthritis inflammation assessed as protection against pitting dosed daily and orally beginning on day of primary immunization by microcomputed tomography imaging analysis; type: functional, organism-based
[25] = system: Mus musculus; assay: Antiarthritic activity in DBA/1 mouse model of collagen-induced arthritis inflammation assessed as protection against woven porous bones dosed daily and orally beginning on day of primary immunization by microcomputed tomography imaging analysis; type: functional, organism-based
[26] = system: Mus musculus; assay: Antiarthritic activity in DBA/1 mouse model of collagen-induced arthritis inflammation assessed as presence of smooth bone surface at 20 mg/kg, po dosed daily beginning on day of primary immunization by microcomputed tomography imaging analysis; type: functional, organism-based
[27] = system: Mus musculus; assay: Antiarthritic activity in DBA/1 mouse model of collagen-induced arthritis inflammation assessed as reduction of disease severity at 30 mg/kg, qd administered through oral gavage dosed after day 21 booster immunization; type: functional, organism-based
[28] = system: Mus musculus; assay: Antiarthritic activity in Balb/C mouse model of anti-collagen antibody-induced arthritis assessed as reduction in paw clinical scores at dosed orally daily for 3 days followed by LPS challenge; type: functional, organism-based
[29] = Cmax in mouse plasma at 5 mg/kg, administered through oral gavage after 0.25 to 24 hrs by LC/MS/MS analysis; type: ADME, organism-based; design: dose 5 mg/kg, route oral
[30] = Tmax in mouse plasma at 5 mg/kg, administered through oral gavage after 0.25 to 24 hrs by LC/MS/MS analysis; type: ADME, organism-based
[31] = AUC in mouse plasma at 5 mg/kg, administered through oral gavage after 0.25 to 24 hrs by LC/MS/MS analysis; type: ADME, organism-based; design: time 0.25-24 hr, dose 5 mg/kg, route oral
[32] = Half life in mouse plasma at 2 mg/kg, iv through bolus administration after 0.05 to 24 hrs by LC/MS/MS analysis; type: ADME, organism-based
[33] = Volume of distribution in steady state in mouse at 2 mg/kg, iv through bolus administration after 0.05 to 24 hrs by LC/MS/MS analysis; type: ADME, organism-based; conditions: in vivo, read-out: Vdss
[34] = Oral bioavailability in mouse at 5 mg/kg after 0.25 to 24 hrs by LC/MS/MS analysis; type: ADME, organism-based; conditions: in vivo
[35] = Cmax in Sprague-Dawley rat plasma at 5 mg/kg, administered through oral gavage by LC/MS/MS analysis; type: ADME, organism-based; design: dose 5 mg/kg, route oral
[36] = AUC in Sprague-Dawley rat plasma at 5 mg/kg, administered through oral gavage by LC/MS/MS analysis; type: ADME, organism-based
[37] = Plasma clearance in Sprague-Dawley rat at 2 mg/kg, iv through bolus administration by LC/MS/MS analysis; type: ADME, organism-based
[38] = AUC in Beagle dog plasma at 2 mg/kg, administered through oral gavage after 0.25 to 48 hrs by LC/MS/MS analysis; type: ADME, organism-based, Canis lupus familiaris; design: time 0.25-48 hr, dose 2 mg/kg, route oral
[39] = Tmax in cynomolgus monkey plasma at 2 mg/kg, administered through oral gavage after 0.25 to 48 hrs by LC/MS/MS analysis; type: ADME, organism-based, Macaca fascicularis
[40] = AUC in cynomolgus monkey plasma at 2 mg/kg, administered through oral gavage after 0.25 to 48 hrs by LC/MS/MS analysis; type: ADME, organism-based, Macaca fascicularis; design: time upper 48 hr, dose 2 mg/kg, time lower 0.25 hr, route oral
[41] = Oral bioavailability in cynomolgus monkey at 2 mg/kg after 0.25 to 48 hrs by LC/MS/MS analysis; type: ADME, organism-based, Macaca fascicularis; conditions: in vivo
[42] = system: Mus musculus; assay: Antiarthritic activity in DBA/1 mouse model of collagen-induced arthritis inflammation assessed as protection against fusion of small bones dosed daily and orally beginning on day of primary immunization by microcomputed tomography imaging analysis; type: functional, organism-based

BDNF/NT-3 growth factors receptor, sequence (Q16620 whole entry): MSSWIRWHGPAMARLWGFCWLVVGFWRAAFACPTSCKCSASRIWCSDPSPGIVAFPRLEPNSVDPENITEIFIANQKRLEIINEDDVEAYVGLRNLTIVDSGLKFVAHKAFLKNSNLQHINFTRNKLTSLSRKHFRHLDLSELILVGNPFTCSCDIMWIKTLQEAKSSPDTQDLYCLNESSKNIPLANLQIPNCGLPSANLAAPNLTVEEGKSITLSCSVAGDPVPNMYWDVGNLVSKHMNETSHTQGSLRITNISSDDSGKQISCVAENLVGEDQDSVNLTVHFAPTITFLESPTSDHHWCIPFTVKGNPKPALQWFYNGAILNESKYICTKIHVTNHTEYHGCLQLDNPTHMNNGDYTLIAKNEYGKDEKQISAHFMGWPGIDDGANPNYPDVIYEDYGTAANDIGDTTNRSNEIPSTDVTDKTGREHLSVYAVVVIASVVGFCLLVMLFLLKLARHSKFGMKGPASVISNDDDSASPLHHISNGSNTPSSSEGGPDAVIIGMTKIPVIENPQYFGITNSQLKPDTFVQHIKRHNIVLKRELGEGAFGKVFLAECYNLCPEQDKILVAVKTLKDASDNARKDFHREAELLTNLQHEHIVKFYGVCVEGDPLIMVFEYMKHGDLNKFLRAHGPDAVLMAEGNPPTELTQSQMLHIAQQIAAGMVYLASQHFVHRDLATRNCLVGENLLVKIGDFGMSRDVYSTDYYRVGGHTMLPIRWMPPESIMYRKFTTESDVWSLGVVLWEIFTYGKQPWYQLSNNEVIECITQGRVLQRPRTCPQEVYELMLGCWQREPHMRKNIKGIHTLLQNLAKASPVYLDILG
Tyrosine-protein kinase TXK, sequence (P42681 whole entry): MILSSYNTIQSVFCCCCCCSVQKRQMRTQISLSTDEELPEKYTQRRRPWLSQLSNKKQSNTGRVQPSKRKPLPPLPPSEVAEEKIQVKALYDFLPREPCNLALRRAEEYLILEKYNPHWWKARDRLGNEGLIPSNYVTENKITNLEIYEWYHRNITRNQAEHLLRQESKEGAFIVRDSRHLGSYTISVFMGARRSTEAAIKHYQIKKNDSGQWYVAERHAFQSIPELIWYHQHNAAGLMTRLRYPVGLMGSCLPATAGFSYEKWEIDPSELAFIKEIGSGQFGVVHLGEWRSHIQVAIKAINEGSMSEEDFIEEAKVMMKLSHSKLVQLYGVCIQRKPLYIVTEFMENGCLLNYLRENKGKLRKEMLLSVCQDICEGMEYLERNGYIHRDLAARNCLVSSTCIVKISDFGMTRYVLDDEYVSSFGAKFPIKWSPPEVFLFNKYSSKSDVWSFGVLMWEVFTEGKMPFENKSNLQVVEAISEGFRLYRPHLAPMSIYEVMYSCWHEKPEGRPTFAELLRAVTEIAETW
Receptor tyrosine-protein kinase erbB-4, sequence (Q15303 whole entry): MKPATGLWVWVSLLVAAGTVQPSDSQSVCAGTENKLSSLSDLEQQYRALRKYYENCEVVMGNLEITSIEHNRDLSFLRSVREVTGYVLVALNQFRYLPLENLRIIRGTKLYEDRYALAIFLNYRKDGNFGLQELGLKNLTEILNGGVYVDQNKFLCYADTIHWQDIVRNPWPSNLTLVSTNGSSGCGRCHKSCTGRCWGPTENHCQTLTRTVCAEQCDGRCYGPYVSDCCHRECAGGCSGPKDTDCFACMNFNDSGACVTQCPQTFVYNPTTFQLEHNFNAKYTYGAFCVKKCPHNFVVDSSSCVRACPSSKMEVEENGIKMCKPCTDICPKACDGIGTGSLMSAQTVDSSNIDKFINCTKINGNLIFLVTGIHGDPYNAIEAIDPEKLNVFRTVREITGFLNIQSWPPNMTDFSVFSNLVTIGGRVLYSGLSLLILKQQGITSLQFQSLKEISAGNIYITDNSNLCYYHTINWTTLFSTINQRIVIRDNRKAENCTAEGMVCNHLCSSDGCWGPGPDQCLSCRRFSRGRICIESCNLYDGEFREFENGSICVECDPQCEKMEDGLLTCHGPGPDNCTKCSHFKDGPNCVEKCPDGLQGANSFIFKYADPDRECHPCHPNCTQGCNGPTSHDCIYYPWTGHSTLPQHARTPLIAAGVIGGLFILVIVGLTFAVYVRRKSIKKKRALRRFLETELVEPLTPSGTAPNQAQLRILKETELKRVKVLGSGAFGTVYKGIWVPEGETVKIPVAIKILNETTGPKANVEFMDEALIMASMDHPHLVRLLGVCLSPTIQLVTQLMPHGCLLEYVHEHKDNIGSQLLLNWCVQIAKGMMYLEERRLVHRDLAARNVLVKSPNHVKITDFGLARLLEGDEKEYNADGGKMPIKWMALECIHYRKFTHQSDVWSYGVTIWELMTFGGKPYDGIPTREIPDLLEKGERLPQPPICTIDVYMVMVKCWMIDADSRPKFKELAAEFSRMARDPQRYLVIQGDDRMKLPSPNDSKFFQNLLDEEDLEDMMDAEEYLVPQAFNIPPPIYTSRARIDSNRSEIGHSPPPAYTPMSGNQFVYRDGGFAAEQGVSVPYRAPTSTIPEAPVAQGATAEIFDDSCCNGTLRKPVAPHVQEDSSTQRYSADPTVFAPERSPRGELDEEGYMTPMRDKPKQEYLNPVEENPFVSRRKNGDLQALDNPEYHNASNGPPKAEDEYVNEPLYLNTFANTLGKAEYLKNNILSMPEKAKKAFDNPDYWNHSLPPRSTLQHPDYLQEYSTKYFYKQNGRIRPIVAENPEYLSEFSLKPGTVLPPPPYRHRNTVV
Proto-oncogene tyrosine-protein kinase receptor Ret, sequence (P07949 whole entry): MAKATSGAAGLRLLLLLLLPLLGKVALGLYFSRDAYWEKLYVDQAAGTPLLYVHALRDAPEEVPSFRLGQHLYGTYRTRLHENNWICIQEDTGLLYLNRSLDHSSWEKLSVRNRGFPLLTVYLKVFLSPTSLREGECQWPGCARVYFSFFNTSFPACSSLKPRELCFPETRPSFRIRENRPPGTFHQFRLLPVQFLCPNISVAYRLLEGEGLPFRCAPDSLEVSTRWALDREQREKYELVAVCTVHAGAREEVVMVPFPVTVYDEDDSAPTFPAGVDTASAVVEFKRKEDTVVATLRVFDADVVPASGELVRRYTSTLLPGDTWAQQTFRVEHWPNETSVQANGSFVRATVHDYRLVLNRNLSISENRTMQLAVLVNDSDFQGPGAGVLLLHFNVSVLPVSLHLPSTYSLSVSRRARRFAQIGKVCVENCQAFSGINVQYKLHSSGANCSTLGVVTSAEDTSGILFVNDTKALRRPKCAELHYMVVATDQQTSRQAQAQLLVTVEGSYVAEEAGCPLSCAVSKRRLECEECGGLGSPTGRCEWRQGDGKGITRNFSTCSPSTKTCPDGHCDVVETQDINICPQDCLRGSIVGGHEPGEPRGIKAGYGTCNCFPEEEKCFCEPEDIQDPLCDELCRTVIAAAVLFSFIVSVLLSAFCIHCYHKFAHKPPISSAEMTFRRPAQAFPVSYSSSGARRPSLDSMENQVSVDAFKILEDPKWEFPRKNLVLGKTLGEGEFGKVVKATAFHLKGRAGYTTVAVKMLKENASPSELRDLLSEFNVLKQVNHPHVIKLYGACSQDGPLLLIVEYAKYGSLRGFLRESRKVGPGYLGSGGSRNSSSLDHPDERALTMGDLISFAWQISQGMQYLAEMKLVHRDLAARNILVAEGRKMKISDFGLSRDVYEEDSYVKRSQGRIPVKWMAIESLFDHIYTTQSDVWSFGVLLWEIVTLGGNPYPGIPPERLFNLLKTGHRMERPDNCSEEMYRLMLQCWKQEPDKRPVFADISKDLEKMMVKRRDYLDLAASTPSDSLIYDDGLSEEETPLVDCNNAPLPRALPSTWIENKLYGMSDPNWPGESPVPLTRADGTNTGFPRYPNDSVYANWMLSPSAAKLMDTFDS
Tyrosine-protein kinase Tec, sequence (P42680 whole entry): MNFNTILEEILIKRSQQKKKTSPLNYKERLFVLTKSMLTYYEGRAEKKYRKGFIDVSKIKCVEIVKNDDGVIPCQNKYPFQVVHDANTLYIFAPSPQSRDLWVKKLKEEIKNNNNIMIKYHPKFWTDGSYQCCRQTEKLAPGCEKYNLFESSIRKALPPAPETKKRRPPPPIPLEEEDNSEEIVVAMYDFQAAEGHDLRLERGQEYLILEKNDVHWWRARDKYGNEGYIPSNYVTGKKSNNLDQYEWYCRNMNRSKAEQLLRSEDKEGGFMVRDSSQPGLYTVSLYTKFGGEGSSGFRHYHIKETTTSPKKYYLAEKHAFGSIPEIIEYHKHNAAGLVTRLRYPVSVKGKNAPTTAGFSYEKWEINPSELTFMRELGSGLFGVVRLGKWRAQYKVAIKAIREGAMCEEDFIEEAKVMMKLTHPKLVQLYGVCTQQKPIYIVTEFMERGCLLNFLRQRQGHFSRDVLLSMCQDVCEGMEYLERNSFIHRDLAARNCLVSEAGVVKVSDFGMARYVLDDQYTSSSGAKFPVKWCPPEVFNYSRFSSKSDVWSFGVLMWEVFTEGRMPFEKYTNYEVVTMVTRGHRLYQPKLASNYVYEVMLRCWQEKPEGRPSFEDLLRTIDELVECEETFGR
Tyrosine-protein kinase ITK/TSK, sequence (Q08881 whole entry): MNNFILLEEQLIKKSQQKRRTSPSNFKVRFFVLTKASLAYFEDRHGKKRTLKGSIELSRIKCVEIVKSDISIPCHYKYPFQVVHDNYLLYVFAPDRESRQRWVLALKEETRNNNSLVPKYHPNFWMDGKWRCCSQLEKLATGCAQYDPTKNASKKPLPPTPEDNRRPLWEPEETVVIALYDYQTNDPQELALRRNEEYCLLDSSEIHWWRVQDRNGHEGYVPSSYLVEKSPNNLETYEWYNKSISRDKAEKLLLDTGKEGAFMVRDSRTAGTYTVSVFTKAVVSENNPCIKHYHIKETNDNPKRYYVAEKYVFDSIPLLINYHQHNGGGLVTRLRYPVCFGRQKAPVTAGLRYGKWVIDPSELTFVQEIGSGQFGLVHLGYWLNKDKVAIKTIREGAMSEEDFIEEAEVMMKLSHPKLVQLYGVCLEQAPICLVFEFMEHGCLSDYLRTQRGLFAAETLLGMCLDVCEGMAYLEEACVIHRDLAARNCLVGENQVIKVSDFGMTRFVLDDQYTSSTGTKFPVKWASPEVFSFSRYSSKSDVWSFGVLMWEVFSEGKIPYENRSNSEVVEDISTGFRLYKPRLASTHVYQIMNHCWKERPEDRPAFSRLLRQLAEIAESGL

**Q.** For `Cc1c(-c2ccc(C(N)=O)c3[nH]c4cc(C(C)(C)O)ccc4c23)cccc1-n1cnc2ccccc2c1=O`, which Cmax [1] is on record?
**A.** 8.96 µM

**Q.** And the pIC50 [2]?
**A.** 7.89

**Q.** What about the pIC50 [3] of the same compound?
**A.** 7.62

**Q.** And the pIC50 [4]?
**A.** 7.02

**Q.** What about the pIC50 [5] of the same compound?
**A.** 6.74

**Q.** And the pIC50 [6]?
**A.** 7.52

**Q.** What about the Activity [7] of the same compound?
**A.** Active

**Q.** And the pIC50 [8]?
**A.** 7.30

**Q.** What about the pIC50 [9] of the same compound?
**A.** 7.00

**Q.** And the pIC50 [10]?
**A.** 6.96

**Q.** What about the pIC50 [11] of the same compound?
**A.** 6.82

**Q.** What about the pIC50 [12] of the same compound?
**A.** 5.50

**Q.** What about the fraction unbound [13] of the same compound?
**A.** 0.006

**Q.** And the fraction unbound [14]?
**A.** 0.01

**Q.** What about the pIC50 [15] of the same compound?
**A.** < 4.40

**Q.** What about the pIC50 [16] of the same compound?
**A.** < 4.40

**Q.** And the pIC50 [17]?
**A.** < 5.10

**Q.** What about the solubility [18] of the same compound?
**A.** 6 µg/mL (≈ 11.9 µM)

**Q.** And the Papp [19]?
**A.** 102 ×10⁻⁶ cm/s

**Q.** And the Activity [20]?
**A.** Active

**Q.** And the Activity [21]?
**A.** Dose-dependent effect

**Q.** What about the Activity [22] of the same compound?
**A.** 40%

**Q.** And the Activity [23]?
**A.** Active

**Q.** And the Activity [24]?
**A.** Dose-dependent effect

**Q.** What about the Activity [25] of the same compound?
**A.** Dose-dependent effect

**Q.** What about the Activity [26] of the same compound?
**A.** Active

**Q.** And the Activity [27]?
**A.** Active

**Q.** And the Activity [28]?
**A.** Dose-dependent effect

**Q.** What about the Cmax [29] of the same compound?
**A.** 3.8 µM

**Q.** What about the Tmax [30] of the same compound?
**A.** 3 h

**Q.** And the AUC [31]?
**A.** 30.8 µM·h

**Q.** What about the half-life [32] of the same compound?
**A.** 4 h

**Q.** And the Vd [33]?
**A.** 1.7 L/kg

**Q.** And the bioavailability [34]?
**A.** 94%

**Q.** And the Cmax [35]?
**A.** 2 µM

**Q.** And the AUC [36]?
**A.** 21.2 µM·h

**Q.** What about the clearance [37] of the same compound?
**A.** 6.4 mL/min/kg

**Q.** And the AUC [38]?
**A.** 14.2 µM·h

**Q.** What about the Tmax [39] of the same compound?
**A.** 2.7 h

**Q.** And the AUC [40]?
**A.** 32 µM·h

**Q.** And the bioavailability [41]?
**A.** 100%

**Q.** What about the Activity [42] of the same compound?
**A.** Dose-dependent effect
